These results are taken from ChEMBL document CHEMBL3600315, “Molecular modeling based approach, synthesis, and cytotoxic activity of novel benzoin derivatives targeting phosphoinostide 3-kinase (PI3Kα)” (Bioorg Med Chem Lett, 2015).

Activity calls are given as the source filed them. The rule behind the calls is not given here.

In the experiment the test system is HCT-116. Description: Induction of apoptosis in human HCT116 cells assessed as increase in caspase-3 activity at 700 uM after 24 hrs by DEVD-pNA substrate-based colorimetric assay relative to control. It is filed as functional, cell-based. Put shortly: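 HCT116 cells were incubated with each compound for 24 or 48 h. Caspase-3 enzyme activity was measured relative to untreated control cells. Values are means of two independent experiments, with P < 0.05 taken as significant.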
On to `O=C(OC(C(=O)c1ccccc1)c1ccccc1)c1ccc([N+](=O)[O-])cc1` (stereo unspecified), for which the outcome was Active.

`O=C(OC(C(=O)c1ccccc1)c1ccccc1)c1ccc(F)cc1` (stereo unspecified): the result was Active.

Consider `COc1ccc(C(=O)C(O)c2ccc(OC)cc2)cc1` (stereo unspecified), for which the result was Active.

Turning to `O=C(OC(C(=O)c1ccccc1)c1ccccc1)c1ccccc1F` (stereo unspecified), the result was Active.

Turning to `O=C(OC(C(=O)c1ccccc1)c1ccccc1)c1ccc(Cl)cc1` (stereo unspecified), the result was Active.

For `O=C(OC(C(=O)c1ccccc1)c1ccccc1)c1cccc(F)c1` (stereo unspecified), the outcome was Active.
